UHRF1 MBD2 ctr – UHRF1 methyl-DNA binding inhibition | Q96T88 | UHRF1 binding to methylated oligo, TR-FRET | inhibition, % at 4.4 µM | actives 0.75% (n = 370,000) | AID 687016; in the data active = inhibition above about 21%;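 also: UHRF1 SRA domain binding a hemimethylated CpG hairpin DNA probe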
MBD2 DNA inh – inhibitors of human MBD2 binding to methylated oligonucleotide. Q9UBB5. inhibition, % at 4.4 µM. TR-FRET. actives 0.31% (n = 370,000); in the data active = inhibition above about 13%
Beta2AR agonist – human beta-2 adrenergic receptor agonism by FAP. actives 0.43% (n = 340,000). Am2.2-beta2AR cells, FAP receptor internalization, flow cytometry. response, % (concentration not given with the values);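 active = response above a set limit, near 3 SD of response in nonfluorescent compounds, cut at about 42% in these data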
Arrestin-AP2 inh – inhibitors of human beta-arrestin and AP2 interaction; FITC-arrestin peptide / GST-AP2 beads, flow cytometry; AP2 beta2 appendage carries R879A mutation; inhibition, % at 10 µM; actives 0.31% (n = 340,000); AID 504490;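 active = inhibition above a set limit, near 3 SD of compounds lacking own fluorescence, cut at about 54% in these data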
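System: GST-AP2 R879A glutathione beads | Also added: FITC-arrestin peptide, 50 nM | Times: 12 min plus 1 h, RT | Signal: Bead flow cytometry, FITC channel | Buffer or medium: PBS with 0.05% Tween 20 and 0.1% BSA | Read-out basis: Percent drop in bead-associated FITC signal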
ABHD5-PLIN5 inh – inhibitors of human ABHD5-perilipin-5 interaction; Q00G26+Q8WTS1; Split G. princeps luciferase complementation, luminescence, 4 h; inhibition, % at 4 µM; actives 0.78% (n = 360,000); AID 602281;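 active = inhibition above the mean inhibition across every tested compound plus 3 SD, cut at about 22% in these data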
Rin1-Abl PPI inh – human Rin1-Abl interaction inhibition | P00519+Q13671 | TR-FRET Rin1/Abl binding, biochemical | inhibition, % at 7.35 µM | actives 0.4% (n = 360,000); in the data active = inhibition above about 5%, passing the limit was not always enough
Numbers stand for hits; n = inactive; x = no result given. Rows were chosen to be rich in hits. Some 2.5% of all compounds tested hit in one or more screens of this group.

SMILES	UHRF1 MBD2 ctr	MBD2 DNA inh	Beta2AR agonist	Arrestin-AP2 inh	ABHD5-PLIN5 inh	Rin1-Abl PPI inh
CCO/C(C)=N/Oc1cnc2ccccc2c1	n	n	x	x	n	n
CCN(Cc1ccccc1)S(=O)(=O)c1cc(C(=O)OC)n(C)c1	n	n	n	n	n	n
COc1ccc(S[C@]2(C(=O)N3CCOCC3)CC(=O)N(c3ccc(OC)cc3)[C@@H]2c2ccc(OC)cc2)cc1	n	n	x	x	x	x
Cc1nn(-c2ccccc2)c(C)c1/C=N/NC(=O)c1cc(-c2ccccc2)n[nH]1	n	n	68	n	n	n
CC(=O)c1c(C)[nH]c(C(=O)COC(=O)Cc2ccccc2F)c1C	n	n	58.7	n	n	n
O=C(Cn1nnc(-c2ccccc2F)n1)Nc1ccc(F)cc1F	n	n	x	x	x	x
COc1ccc(-c2cc(-c3ccccc3)c(C#N)c(S(C)=O)n2)cc1 (centres undefined)	n	n	44	n	n	n
COc1ccc(N2Cc3ccccc3/C2=N\C(=O)Nc2ccccc2)cc1	22	n	n	n	n	n
Clc1ccccc1C1Nc2cccc3cccc(c23)N1	n	n	n	n	n	n
O=c1c2c3nc4ccccc4nc3n(-c3ccc4c(c3)OCCO4)c2ncn1C1CCCC1	n	n	53	n	n	n
CCOC(=O)c1c(C)n(-c2ccc(C)cc2)c2ccc(OCC(O)CN3CCN(C)CC3)cc12 (centres undefined)	n	n	n	n	22.3	n
Cc1ccc(/C=c2\sc3nc(-c4ccco4)nn3c2=O)o1	x	x	n	n	n	n
Cc1cccc(C)c1NC(=O)COc1ccc2c(C)c(Cc3ccccc3)c(=O)oc2c1C	64	n	n	n	n	n
O=C(CCc1ccc(O)c(O)c1)N/N=C/c1ccc2c(c1)OCO2	21	n	n	n	n	n
CC(=O)Nc1ccc(S(=O)(=O)NCCSc2ccccn2)cc1	21	n	n	n	n	n
COc1cccc(NC(=O)N(C)C[C@H]2OCc3cnnn3CCCC(=O)N([C@H](C)CO)C[C@@H]2C)c1	n	n	x	x	n	n
CC(NC(=O)c1ccc(S(=O)(=O)N(C)C)cc1)c1ccccc1 (centres undefined)	21	n	n	n	n	n
Cc1ccc2nc(-c3ccc(Cl)cc3)c(CC3CCCCC3)n2c1	21.3	n	x	x	n	n
O=C(/C=C/c1cccc(Br)c1)N1CCN(c2cccc(C(F)(F)F)c2)CC1	23.9	n	n	n	n	n
CC(c1ccco1)N(C(=O)c1ccccc1NS(=O)(=O)c1cccc([N+](=O)[O-])c1)c1ccccn1 (centres undefined)	x	x	n	n	n	n
O=C(Cn1cnc2c(cnn2-c2ccc(F)cc2)c1=O)NCc1ccco1	n	n	n	n	n	n
O=C(O)CCN1C(=O)/C(=C\c2ccc(-c3nc4ccccc4s3)o2)SC1=S	x	x	55.3	n	n	n
Nc1[nH]c2cc(Cl)ccc2c1C(=O)N1CCOCC1	n	n	x	x	x	x
COc1ccccc1C(=O)NC1CCCCN(Cc2cccc(F)c2)C1=O (centres undefined)	n	n	x	x	x	x
O=C(C#Cc1ccccc1)c1ccc([N+](=O)[O-])cc1	n	n	69	n	n	n
SMILES	UHRF1 MBD2 ctr	MBD2 DNA inh	Beta2AR agonist	Arrestin-AP2 inh	ABHD5-PLIN5 inh	Rin1-Abl PPI inh
O=C(NCCCN1CCN(c2ccc(F)cc2)CC1)NCc1ccccc1	n	n	x	x	x	x
CCNC(=S)NNC(=O)CSc1nc2ccccc2c(=O)n1-c1ccc(Cl)cc1	n	n	x	x	x	x
O=C1/C(=C/c2ccco2)CCC1C1CCCC1 (centres undefined)	n	n	n	n	n	n
O=C(/C=C/c1ccc([N+](=O)[O-])cc1)c1cccs1	n	n	n	n	n	n
CCOc1ccc(-n2c(SCC(=O)Nc3ccccc3-c3ccccc3)nnc2-c2cccs2)cc1	n	n	x	x	x	x
CCOc1ccc2[nH]c(C(=O)N/N=C/c3ccc(OC)cc3)cc2c1	n	n	52	n	n	n
COc1cccc(-n2cc(CNC(=O)C3CCC(=O)N(C4CC4)C3)cn2)c1 (centres undefined)	21.4	n	n	n	n	n
O=C(/C=C/c1ccco1)Nc1sc2c(c1C(=O)O)CCC2	33.0	n	n	n	n	n
COc1ccc(-c2c(C#Cc3ccsc3)c3cc(-c4ccc5c(c4)OCO5)ccc3n2C)cc1	n	n	n	n	n	n
Cc1cc(/C=C\c2ccc3cc(N(C)C)ccc3[n+]2C)c(C)n1-c1ccccc1	x	x	x	n	26	n
Cc1cc(NS(=O)(=O)c2ccc(NC(=O)Cc3ccc(Cl)c(Cl)c3)cc2)on1	n	n	x	x	x	x
COC(=O)[C@]12C[C@H](CC(=O)NCC3CCCCC3)C(=O)N(CCc3ccc(OC)c(OC)c3)C1=C[C@H](C(C)(C)C)O[C@@H]2C	23	n	x	x	x	x
O=c1c2cnn(-c3ccccc3)c2ncn1CCc1ccccc1	47.4	n	n	n	n	n
CN(c1ccccc1)S(=O)(=O)c1cccc(NS(=O)(=O)c2cccc(C(=O)O)c2)c1	n	n	n	n	22	n
O=C(c1ccccc1)N1CC[C@H]2[C@H](CCCN2Cc2cc(F)cc(F)c2)C1	n	n	x	x	x	x
O=C(O)c1cc(-c2ccc(/C=C3\NC(=O)N(c4ccc(Cl)cc4)C3=O)o2)ccc1Cl	62	n	n	n	n	n
Cc1cc2c(cc1C)C(c1ccccc1Br)CC(=O)N2 (centres undefined)	23	n	n	n	n	n
S=C(NCc1ccc(Cl)cc1)OC1CCC12CCC(c1ccccc1)CC2 (centres undefined)	n	n	x	x	x	x
CCn1c(SCC(=O)N/N=C/C(C)=C/c2ccco2)nnc1-c1ccccc1	n	n	n	n	n	n
COc1ccc(CNCC#Cc2ccccc2)c(OC)c1	n	n	x	x	x	x
CCO/C(C)=N/Oc1cccc(N(C)C)c1	29	n	x	x	n	n
C=CCN1[C@@H](C)COc2cc(N3CCSCC3)ccc2S1(=O)=O	n	n	x	x	x	x
CCCOc1ccc(C(=O)N/N=C/c2ccc(-c3ccc(S(=O)(=O)Nc4ncccn4)cc3)o2)cc1	70.1	n	n	n	n	n
O=C1Nc2ccccc2C1C(C[N+](=O)[O-])c1ccccc1 (centres undefined)	n	n	n	n	n	n
O=S(=O)(N[C@@H]1CCCC[C@H]1N1CCOCC1)c1ccc(Cl)cc1	n	n	x	x	x	x
SMILES	UHRF1 MBD2 ctr	MBD2 DNA inh	Beta2AR agonist	Arrestin-AP2 inh	ABHD5-PLIN5 inh	Rin1-Abl PPI inh
CC(C)CCn1c(COc2ccccc2)n[nH]c1=S	21.4	n	n	n	n	n
Cc1ccc(-n2c(Cl)c(Cl)nc(Cl)c2=O)cc1	x	x	50	n	85	n
O=C(CSc1nc2ccccc2nc1N1CCCCC1)NCc1ccc(Cl)cc1Cl	n	n	x	x	x	x
CN(C)CCn1nnnc1SCC1=C(C(=O)O)N2C(=O)[C@@H](NC(=O)Cc3csc(N)n3)[C@H]2SC1	39.1	n	n	n	n	n
O=[N+]([O-])c1cccc(C2=NC(c3ccccc3)CO2)c1 (centres undefined)	n	n	n	n	n	n
C=C(C)Cn1c(N(CCO)Cc2ccccc2)nc2c1c(=O)[nH]c(=O)n2C	84	n	n	n	n	n
O=c1ccc2cc3c([nH]c4ccc(Br)cc43)oc-2c1O	n	n	n	72	n	37
Cn1cc(S(=O)(=O)Oc2ccccc2)c(=O)n(C)c1=O	28.3	n	n	n	n	n
CC(C)(C)N1Cc2nnn(Cc3ccccc3)c2-c2cc(N3CCCC3)ccc2S1(=O)=O	n	n	x	x	x	x
